Results taken from ChEMBL document CHEMBL1129331, “Synthesis and physicochemical, biological, and pharmacological properties of new bile acids amidated with cyclic amino acids” (J Med Chem, 1996).
Converted amounts (≈) assume the structure as drawn.

Key:
Rattus norvegicus [1] = test: Secretion of Bile acids in Bile Fistula rats after the iv administration of compound, expressed as the residual secretion rate; assay type: ADME, organism-based; details: in vivo
Summary of the method: (§1)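 Male Sprague-Dawley rats (300-330 g), urethane-anesthetized, bile duct cannulated. After 1 h baseline, sodium salt infused via femoral vein at 10 μmol/min/kg for 1 h; bile collected at 15-min intervals for 3 h. Flow measured gravimetrically; bile acids, cholesterol and phospholipid measured enzymatically. Smax and Tmax read from secretion-time plots; Rs is the rate at hour 3. Mean ± SD, n=6.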

Rattus norvegicus [2] = test: Secretion of Bile in Bile Fistula rats after the iv administration of compound, expressed as the residual secretion rate i; assay type: ADME, organism-based; details: in vivo; summary of the method: as §1
Rattus norvegicus [3] = test: Secretion of cholesterol in Bile Fistula rats after the iv administration of compound, expressed as the residual secretion rate; assay type: ADME, organism-based; details: in vivo; summary of the method: as §1
Rattus norvegicus [4] = test: Secretion of phospholipid in Bile Fistula rats after the iv administration of compound, expressed as the residual secretion rate i; assay type: ADME, organism-based; details: in vivo; summary of the method: as §1
[5] = Water solubility was determined; assay type: ADME; details: read-out: WS
Summary of the method: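 Protonated form; measured on saturated solutions at pH 1.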

Rattus norvegicus [6] = test: Alkaline phosphatase in Bile Fistula rats after iv coinfusion of TCDCA and compound.; assay type: ADME, organism-based; details: in vivo
Summary of the method: (§2)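 Bile fistula Sprague-Dawley rats (200-250 g). TCDCA and test bile acid given as sodium salts, coinfused via jugular vein, each at 8 μmol/min/kg for 1 h. Bile collected at 30-min intervals for 3 h. Calcium, ALP and LDH in bile measured enzymatically; bile acid composition by HPLC (65% methanol, 15 mM ammonium acetate, pH 5.4). Mean ± SD.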

Rattus norvegicus [7] = test: Lactate dehydrogenase in Bile Fistula rats after iv coinfusion of TCDCA and compound.; assay type: ADME, organism-based; details: in vivo; summary of the method: as §2
[8] = Critical Micellar concentration was determined; assay type: ADME
Summary of the method: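 Measured in water from surface tension, using the maximum bubble-pressure method.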

Rattus norvegicus [9] = test: Bile flow in Bile Fistula rats after iv coinfusion of TCDCA and compound.; assay type: ADME, organism-based; details: in vivo; summary of the method: as §2
Rattus norvegicus [10] = test: Calcium output in Bile Fistula rats after iv coinfusion of TCDCA and compound.; assay type: ADME, organism-based; details: in vivo; summary of the method: as §2
Rattus norvegicus [11] = test: Maximum biliary secretion rate of TCDCA after iv coinfusion in Bile fistula rats.; assay type: ADME, organism-based; details: in vivo; summary of the method: as §2
Rattus norvegicus [12] = test: Maximum biliary secretion rate of bile acids after iv coinfusion in Bile fistula rats.; assay type: ADME, organism-based; details: in vivo; summary of the method: as §2
Rattus norvegicus [13] = test: Secretion of Bile acids in Bile Fistula rats after the iv administration of compound, expressed as the maximum secretion rate i; assay type: ADME, organism-based; details: in vivo; summary of the method: as §1
Rattus norvegicus [14] = test: Secretion of Bile in Bile Fistula rats after the iv administration of compound, expressed as the maximum secretion rate; assay type: ADME, organism-based; details: in vivo; summary of the method: as §1
Rattus norvegicus [15] = test: Secretion of cholesterol in Bile Fistula rats after the iv administration of compound, expressed as the maximum secretion rate i; assay type: ADME, organism-based; details: in vivo; summary of the method: as §1
Rattus norvegicus [16] = test: Secretion of phospholipid in Bile Fistula rats after the iv administration of compound, expressed as the maximum secretion rate i; assay type: ADME, organism-based; details: in vivo; summary of the method: as §1
[17] = Relative lipophilicity was determined; assay type: physicochemical; details: C-18 reverse phase HPLC
Summary of the method: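 C-18 reverse-phase HPLC run isocratically at 0.9 mL/min. Mobile phase 65% (v/v) aqueous methanol with 2 mM ammonium acetate, pH 7, so that all bile acids are fully ionized.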

cholylglycine hydrolase = test: The compound was incubated with cholylglycine hydrolase and tested for determining the stability towards C-24 Deamination; assay type: ADME; details: cholylglycine hydrolase
[18] = The compound was incubated with human stools and tested for determining the stability towards C-24 Deamination; assay type: ADME, organism-based; details: in the assay text read “7-dehydroxylation” for “C-24 Deamination”
Summary of the method: (§3)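 Homogenized fresh human stool (500 mg) in 5 mL chopped meat-glucose medium; bile acid added at 0.05 mM final; 37 °C. Sampled at 0–72 h and stopped with 30% KOH. Bile acids recovered by C-18 solid-phase extraction, then analyzed by TLC and by HPLC with 75% methanol/15 mM ammonium acetate, pH 5.4.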

[19] = Partition coefficient (logP); assay type: physicochemical; details: octanol/water
Summary of the method: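 Octanol/water partition coefficient of the protonated species, calculated rather than measured.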

[20] = Acidity constant was determined; assay type: ADME
[21] = Critical micellar pH was determined
Summary of the method: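 20 mL of 50 mM bile salt solution titrated with 0.1 M HCl. CMpH is taken as the pH at which precipitate of the protonated form is first seen by turbidity at 500 nm. Confirmed by back-titration with 0.1 M NaOH until the suspension clears.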

[22] = The compound was incubated with human stools and tested for determining the stability towards 7-dehydroxylation; assay type: ADME, organism-based; summary of the method: as §3
[23] = The compound was incubated with human stools and tested for determining the stability towards 7 dehydroxylation; assay type: ADME

CC(CCC(=O)N1CCC[C@@H]1C(=O)O)C1CC[C@H]2[C@@H]3C[C@H](O)C4C[C@H](O)CC[C@]4(C)[C@H]3CC[C@]12C (stereo not given in full)
Rs (Rattus norvegicus [1]): 1.4 µM/min/kg | Rs (Rattus norvegicus [2]): 47 µL/min/kg | Rs (Rattus norvegicus [3]): 46 nM/min/kg | Rs (Rattus norvegicus [4]): 0.21 µM/min/kg | solubility [5]: 52 µM (≈ 25.5 µg/mL) | [ALP]max (Rattus norvegicus [6]): 57 IU/L | [LDH]max (Rattus norvegicus [7]): 95 UI l-1 | CMC [8]: 25 mM | Smax (Rattus norvegicus [9]): 83 µL/min/kg | Smax (Rattus norvegicus [10]): 0.42 µM/min/kg | Smax (Rattus norvegicus [11]): 3.88 µM/min/kg | Smax (Rattus norvegicus [12]): 3.02 µM/min/kg | Smax (Rattus norvegicus [13]): 5.7 µM/min/kg | Smax (Rattus norvegicus [14]): 67 µL/min/kg | Smax (Rattus norvegicus [15]): 60 nM/min/kg | Smax (Rattus norvegicus [16]): 0.34 µM/min/kg | rK [17]: 0.94 | half-life (cholylglycine hydrolase): > 3 days | half-life [18]: > 3 days | logP [19]: 4.41 | pKa [20]: 3.9 | CMpH [21]: 6.6

CC(CCC(=O)N1CCC[C@H]1C(=O)O)C1CC[C@H]2[C@@H]3[C@@H](O)CC4C[C@H](O)CC[C@]4(C)[C@H]3CC[C@]12C (stereo not given in full)
Rs (Rattus norvegicus [1]): 1.6 µM/min/kg | Rs (Rattus norvegicus [2]): 51 µL/min/kg | Rs (Rattus norvegicus [3]): 28 nM/min/kg | Rs (Rattus norvegicus [4]): 0.09 µM/min/kg | solubility [5]: 59 µM (≈ 28.9 µg/mL) | [ALP]max (Rattus norvegicus [6]): 30 IU/L | [LDH]max (Rattus norvegicus [7]): 71 UI l-1 | CMC [8]: 7 mM | Smax (Rattus norvegicus [9]): 97 µL/min/kg | Smax (Rattus norvegicus [10]): 0.38 µM/min/kg | Smax (Rattus norvegicus [11]): 3.64 µM/min/kg | Smax (Rattus norvegicus [12]): 2.07 µM/min/kg | Smax (Rattus norvegicus [13]): 7.9 µM/min/kg | Smax (Rattus norvegicus [14]): 65 µL/min/kg | Smax (Rattus norvegicus [15]): 52 nM/min/kg | Smax (Rattus norvegicus [16]): 0.2 µM/min/kg | rK [17]: 0.92 | half-life (cholylglycine hydrolase): > 3 days | half-life [22]: > 3 days | logP [19]: 4.41 | pKa [20]: 3.9 | CMpH [21]: 6

CC(CCC(=O)NCC(=O)O)C1CC[C@H]2[C@@H]3C[C@H](O)C4C[C@H](O)CCC4(C)[C@H]3CCC12C (stereo not given in full)
half-life (cholylglycine hydrolase): 0.208 days

C[C@H](CCC(=O)NCCS(=O)(=O)O)[C@H]1CC[C@H]2[C@@H]3[C@H](O)C[C@@H]4C[C@H](O)CC[C@]4(C)[C@H]3C[C@H](O)[C@]12C [TAUROCHOLIC ACID]
half-life (cholylglycine hydrolase): 0.167 days | half-life [23]: 360 min

CC(CCC(=O)N1CCC[C@@H]1C(=O)O)C1CC[C@H]2[C@@H]3[C@@H](O)CC4C[C@H](O)CC[C@]4(C)[C@H]3CC[C@]12C (stereo not given in full)
Rs (Rattus norvegicus [1]): 0.9 µM/min/kg | Rs (Rattus norvegicus [2]): 50 µL/min/kg | Rs (Rattus norvegicus [3]): 31 nM/min/kg | Rs (Rattus norvegicus [4]): 0.11 µM/min/kg | solubility [5]: 113 µM (≈ 55.3 µg/mL) | [ALP]max (Rattus norvegicus [6]): 32 IU/L | [LDH]max (Rattus norvegicus [7]): 16 UI l-1 | CMC [8]: 15 mM | Smax (Rattus norvegicus [9]): 86 µL/min/kg | Smax (Rattus norvegicus [10]): 0.42 µmol/min/kg | Smax (Rattus norvegicus [11]): 5.43 µM/min/kg | Smax (Rattus norvegicus [12]): 3.22 µM/min/kg | Smax (Rattus norvegicus [13]): 6 µM/min/kg | Smax (Rattus norvegicus [14]): 90 µL/min/kg | Smax (Rattus norvegicus [15]): 55 nM/min/kg | Smax (Rattus norvegicus [16]): 0.28 µM/min/kg | rK [17]: 1.25 | half-life (cholylglycine hydrolase): > 3 days | half-life [22]: > 3 days | logP [19]: 5.83 | pKa [20]: 3.9 | CMpH [21]: 6

CO[C@H]1C[C@H](C(=O)O)N(C(=O)CCC(C)C2CC[C@H]3[C@@H]4[C@@H](O)CC5C[C@H](O)CC[C@]5(C)[C@H]4CC[C@]23C)C1 (stereo not given in full)
Rs (Rattus norvegicus [1]): 0.8 µM/min/kg | Rs (Rattus norvegicus [2]): 44 µL/min/kg | Rs (Rattus norvegicus [3]): 12 nM/min/kg | Rs (Rattus norvegicus [4]): 0.12 µM/min/kg | solubility [5]: 30 µM (≈ 15.6 µg/mL) | [ALP]max (Rattus norvegicus [6]): 30 IU/L | [LDH]max (Rattus norvegicus [7]): 14 UI l-1 | CMC [8]: 29 mM | Smax (Rattus norvegicus [9]): 84 µL/min/kg | Smax (Rattus norvegicus [10]): 0.71 µM/min/kg | Smax (Rattus norvegicus [11]): 6.96 µM/min/kg | Smax (Rattus norvegicus [12]): 4.67 µM/min/kg | Smax (Rattus norvegicus [13]): 11.1 µM/min/kg | Smax (Rattus norvegicus [14]): 90 µL/min/kg | Smax (Rattus norvegicus [15]): 28 nM/min/kg | Smax (Rattus norvegicus [16]): 0.28 µM/min/kg | rK [17]: 0.7 | half-life (cholylglycine hydrolase): > 3 days | half-life [22]: > 3 days | logP [19]: 3.86 | pKa [20]: 3.5 | CMpH [21]: 6.5

CC(CCC(=O)N1CCC[C@@H]1C(=O)O)C1CC[C@H]2[C@@H]3[C@H](O)[C@H](O)C4C[C@H](O)CC[C@]4(C)[C@H]3CC[C@]12C (stereo not given in full)
Rs (Rattus norvegicus [1]): 1.8 µM/min/kg | Rs (Rattus norvegicus [2]): 38 µL/min/kg | Rs (Rattus norvegicus [3]): 23 nM/min/kg | Rs (Rattus norvegicus [4]): 0.26 µM/min/kg | solubility [5]: 60 µM (≈ 30.3 µg/mL) | [ALP]max (Rattus norvegicus [6]): 34 IU/L | [LDH]max (Rattus norvegicus [7]): 48 UI l-1 | CMC [8]: 30 mM | Smax (Rattus norvegicus [9]): 100 µL/min/kg | Smax (Rattus norvegicus [10]): 0.39 µM/min/kg | Smax (Rattus norvegicus [11]): 5.07 µM/min/kg | Smax (Rattus norvegicus [12]): 3.41 µM/min/kg | Smax (Rattus norvegicus [13]): 6 µM/min/kg | Smax (Rattus norvegicus [14]): 60 µL/min/kg | Smax (Rattus norvegicus [15]): 52 nM/min/kg | Smax (Rattus norvegicus [16]): 0.28 µM/min/kg | rK [17]: 0.85 | half-life (cholylglycine hydrolase): > 3 days | half-life [18]: > 3 days | logP [19]: 3.71 | pKa [20]: 3.9 | CMpH [21]: 6.6

CC(CCC(=O)N1C[C@@H](O)C[C@@H]1C(=O)O)C1CC[C@H]2[C@@H]3[C@@H](O)CC4C[C@H](O)CC[C@]4(C)[C@H]3CC[C@]12C (stereo not given in full)
Rs (Rattus norvegicus [1]): 0.9 µM/min/kg | Rs (Rattus norvegicus [2]): 46 µL/min/kg | Rs (Rattus norvegicus [3]): 31 nM/min/kg | Rs (Rattus norvegicus [4]): 0.12 µM/min/kg | solubility [5]: 250 µM (≈ 126 µg/mL) | [ALP]max (Rattus norvegicus [6]): 31 IU/L | [LDH]max (Rattus norvegicus [7]): 10 UI l-1 | CMC [8]: 10 mM | Smax (Rattus norvegicus [9]): 90 µL/min/kg | Smax (Rattus norvegicus [10]): 0.37 µM/min/kg | Smax (Rattus norvegicus [11]): 4.98 µM/min/kg | Smax (Rattus norvegicus [12]): 3.27 µM/min/kg | Smax (Rattus norvegicus [13]): 6.3 µM/min/kg | Smax (Rattus norvegicus [14]): 97 µL/min/kg | Smax (Rattus norvegicus [15]): 68 nM/min/kg | Smax (Rattus norvegicus [16]): 0.25 µM/min/kg | rK [17]: 0.6 | half-life (cholylglycine hydrolase): > 3 days | half-life [22]: > 3 days | logP [19]: 3.59 | pKa [20]: 3.1 | CMpH [21]: 4.7
